Source: PubChem BioAssay
Shown are actives, neighbours in structure and some others; about 2.4% of the full set was active somewhere.
HNF4A DNA FP = change in binding of human HNF4 alpha to DNA. HNF4a-FITC DNA binding, fluorescence polarization, 1 h. activity change, % at 10 µM. 360,000 compounds, 0.3% hits. AID 1224865; in the data active means activity change above about 30%, passing the limit was not always enough
Rin1 Abl inh = blocks binding of human Rin1 to Abl | P00519+Q13671 | TR-FRET Rin1/Abl binding, biochemical | inhibition, % at 7.35 µM | 360,000 compounds, 0.4% hits | AID 588664; in the data active means inhibition above about 5%, passing the limit was not always enough
TPT1 inhibitor = inhibitors of Candida albicans tRNA 2'-phosphotransferase TPT1; 300,000 compounds, 0.81% hits; inhibition, % at 5 µM; recombinant caTPT1, FP RNA substrate dephosphorylation;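 active means inhibition above the mean of all tested compounds plus 3 SD, set per screening campaign, cut at about 24% in these data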;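 further: plate controls were DMSO alone for no effect and ferristatin control at 100 nM for full effect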
Neddyl block = cullin neddylation inhibition | P61081+Q13564 | TR-FRET cullin neddylation, biochemical | inhibition, % at 25 µM | 360,000 compounds, 0.58% hits | AID 651699; in the data active means inhibition above about 36%
Target sequence (P61081 whole entry, looked up): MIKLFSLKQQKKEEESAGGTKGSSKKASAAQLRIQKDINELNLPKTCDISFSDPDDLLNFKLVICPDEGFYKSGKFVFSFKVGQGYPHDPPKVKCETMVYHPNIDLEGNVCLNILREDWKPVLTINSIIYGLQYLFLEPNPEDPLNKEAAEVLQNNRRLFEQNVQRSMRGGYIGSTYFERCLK
Target sequence (Q13564 whole entry, looked up): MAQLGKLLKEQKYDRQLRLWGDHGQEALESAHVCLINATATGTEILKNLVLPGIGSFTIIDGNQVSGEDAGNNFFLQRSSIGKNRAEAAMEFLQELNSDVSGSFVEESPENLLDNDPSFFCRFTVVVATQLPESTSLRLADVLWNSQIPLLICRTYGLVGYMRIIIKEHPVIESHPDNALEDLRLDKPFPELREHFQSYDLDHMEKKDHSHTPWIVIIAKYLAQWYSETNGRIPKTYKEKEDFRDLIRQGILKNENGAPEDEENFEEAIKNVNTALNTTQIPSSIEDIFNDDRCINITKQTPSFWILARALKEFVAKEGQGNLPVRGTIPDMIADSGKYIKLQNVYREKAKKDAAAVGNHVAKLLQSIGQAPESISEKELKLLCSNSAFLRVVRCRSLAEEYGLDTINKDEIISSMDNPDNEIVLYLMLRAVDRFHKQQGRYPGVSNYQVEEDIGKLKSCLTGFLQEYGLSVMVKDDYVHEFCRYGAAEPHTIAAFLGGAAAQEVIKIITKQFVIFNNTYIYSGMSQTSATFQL
CSN inh = blocks human CSN-mediated cullin deneddylation; 360,000 compounds, 0.38% hits; inhibition, % at 12.5 µM; AID 651999; Purified CSN, SCF-Nedd8-OG deneddylation, fluorescence polarization;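 active means pattern-corrected inhibition above about 35%, with an unprinted fluorescence ratio check between 0.5 and 1.5, limit read from the data, passing the limit was not always enough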;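 further: 0% = enzyme with substrate and 100% = substrate without enzyme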
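Schedule: reaction 90 min, room temperature / Assay system: HEK293T-derived human Csn5 enzyme / Input: Csn5 at 0.24 nM final / Measure: inhibition of Csn5 cleavage, % / Control set: substrate-only high control, full reaction low control / Technique: fluorescence polarization of the substrate / Buffer or medium: Tris/NaCl/DTT buffer, pH 7.5 / Reagent: SCFSkp2-Nedd8OG substrate at 10 nM final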
Rpn11 inh = blocks the human proteasome subunit Rpn11; O00487; AID 588493; inhibition, % at 20 µM; human 26S proteasome, Ub4-pepOG fluorescence polarization; 20S core pre-blocked with epoxomicin; 360,000 compounds, 0.59% hits;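 active means inhibition at 20 µM, scaled to each plate's controls, above about 33%, limit read from the data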
caTPT1 confirm = TPT1 (C. albicans) inhibition, confirmation | recombinant caTPT1, fluorescence polarization, RNase T1 coupled | inhibition, % at 5 µM | shares compounds with TPT1 inhibitor | 2,400 compounds, 74% hits;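 active means inhibition above the primary screen limit, the mean inhibition of all tested compounds plus 3 SD, cut at about 25% in these data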
RNase T1 counter = blocks Aspergillus oryzae RNase T1, a TPT1 counter-screen. shares compounds with TPT1 inhibitor. inhibition, % at 5 µM. 2,400 compounds, 83% hits. RNase T1 cleavage, fluorescence polarization, 1536-well;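 active means inhibition above the solvent-only control well mean plus 3 SD, limit set per screening run, cut at about 23% in these data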;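 further: plate controls were DMSO wells with enzyme for no effect and wells without RNase T1 for full effect; inhibitors block cleavage so intact labeled substrate keeps polarization high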
The depositor's hits bear a star; · = no result shown; ! = not confirmed by another sample.

SMILES	HNF4A DNA FP	Rin1 Abl inh	TPT1 inhibitor	Neddyl block	CSN inh	Rpn11 inh	caTPT1 confirm	RNase T1 counter
O=C1CC(=O)N(c2cccc(Br)c2)C(=O)N1	10	-2	18	1	12	12	·	·
Cc1cc(Br)ccc1N1C(=O)CC(=O)NC1=O	8	-1	24*	-3	14	26	13	18
O=C1CC(=O)N(Cc2ccccc2)C(=O)N1Cc1ccccc1	52*	3	·	4	36*	·	·	·
COC(=O)C1=C(c2ccc(F)cc2OCc2ccccc2)C[C@@H]2CC[C@H]1N2C(=O)NCc1cccc(C(F)(F)F)c1	4	0	·	-14	0	6	·	·
O=C(NCC1=C(c2ccc3ccccc3c2)C[C@@H]2CC[C@H]1N2Cc1ccco1)c1nccs1	0	-2	·	-6	1	-4	·	·
Cc1ccc(N2C(=O)/C(=C/c3ccc(CN(CCC#N)S(C)(=O)=O)o3)C(=O)NC2=S)cc1	-7	5.2*	36*	1	48*	35	26*	37*
COC(=O)C1=C(c2ccc(OCc3ccccc3)cc2)C[C@@H]2CC[C@H]1N2C(=O)NCCc1ccc(F)cc1	-2	-5	·	8	-5	1	·	·
N[C@@H](CCl)C(=O)O	-3	0	1	-1	0	-1	·	·
CCc1c(-c2ccccc2)nc2ccccc2c1C(=O)N1CCC2(CC1)OCCO2	5	2	-1	-6	6	3	·	·
Cc1ccccc1N1C(=O)CC(=O)N(c2ccccc2C)C1=O	4	1	31*	-2	-4	34	15	22*
O=C(Cn1ncc2c3ccccc3n(Cc3cccc(Cl)c3)c2c1=O)N1CCC2(CC1)OCCO2	1	-2	114*	0	10	17	64*	69*
O=C1CC(=O)N(Cc2ccccc2)C(=O)N1	5	-1	·	0	3	14	·	·
COC(=O)C1=C(c2ccc(F)cc2F)C[C@@H]2CC[C@H]1N2C(=O)N1CCC(O)CC1	13	0	·	-1	3	-1	·	·
O=C(N/N=C/c1c(O)n(CCc2ccccc2)c(=O)[nH]c1=O)c1ccncc1	12	-3	7	12	-1	-2	·	·
CC(C)c1ccc(N2C(=O)NC(=O)/C(=C\c3cnc(-c4ccccc4)nc3)C2=O)cc1	-1	-1	15	-11	7	5	·	·
N#Cc1ccc(Cn2cc(C=O)c3ccccc32)cc1	2	-3	-1	-6	4	-16	·	·
COCCCNC(=O)Cn1cc(/C=C2\C(=O)NC(=O)N(c3ccccc3F)C2=O)c2ccccc21	57*	2	20	-7	0	14	·	·
CN1CCC2(CC1)C(C#N)=C(N)NC(S)=C2C#N	31	-2	50*!	-5	7	·	16	28*
O=C(N/N=C/c1c(O)n(Cc2ccccc2)c(=O)[nH]c1=O)c1ccccc1O	1	0	5	41*	0	14	·	·
COC(=O)C1=C(c2cccc(C#N)c2)C[C@@H]2CC[C@H]1N2C(=O)N1CCCCC1	1	-1	·	-16	0	9	·	·
CCc1nnc(NS(=O)(=O)c2ccc(N=Cc3c(O)n(-c4ccc(Cl)cc4)c(=O)[nH]c3=O)cc2)s1	4	3	40*	-11	8	10	8	14
Cc1cc(/C=C2/C(=O)NC(=O)N(Cc3ccco3)C2=O)c(C)n1-c1ccccc1	-4	2	23	0	15	12	·	·
CCn1nc(-c2cccs2)nc2c(=O)n(C)c(=O)nc1-2	100*	20*	·	-120	63*	-4	·	·
